Reference: ChEMBL document CHEMBL3739314, “Discovery of Nanomolar Dengue and West Nile Virus Protease Inhibitors Containing a 4-Benzyloxyphenylglycine Residue” (J Med Chem, 2015)

Experiments:
[1] = target: Prothrombin (Homo sapiens) (UniProt P00734); experiment: Inhibition of thrombin (unknown origin) using Boc-Val-Pro-Arg-AMC as substrate at 25 uM preincubated with protein for 15 mins followed by substrate addition measured for 10 mins by continuous fluorimetric assay relative to control
[2] = Inhibition of West Nile virus NS2B-NS3 protease using 2-Abz-Gly-Leu-Lys-Arg-Gly-Gly-[…]-Tyr-NH2 as substrate preincubated with protein for 15 mins followed by substrate addition measured for 15 mins by FRET assay
Summary of the method: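 WNV NS2B-NS3 linked construct at 75 nM (40 nM in one case) in pH 9 Tris buffer, preincubated 15 min with eight inhibitor concentrations (ranges 0–1 up to 0–50 μM). Substrate was 50 μM, with FRET readout over 15 min. IC50 was fitted from triplicates.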

[3] = Inhibition of Dengue virus serotype-2 NS2B-NS3 protease using 2-Abz-Nle-Lys-Arg-Arg-Ser-(3-NO2)-Tyr-NH2 as substrate preincubated with protein for 15 mins followed by substrate addition measured for 15 mins by FRET assay; set-up: species or system dengue virus type 2
Summary of the method: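 DENV-2 NS2B-NS3 linked construct at 30 nM (15 nM in some cases), same pH 9 Tris buffer, 15 min preincubation and FRET read-out. Eight inhibitor concentrations spanned 0–1, 0–2, 0–6 or 0–50 μM, with substrate at 50 μM. IC50 was fitted from triplicates.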

West Nile virus = experiment: Inhibition of West Nile virus NS2B-NS3 protease using 2-Abz-Gly-Leu-Lys-Arg-Gly-Gly-[…]-Tyr-NH2 as substrate at 50 uM preincubated with protein for 15 mins followed by substrate addition measured for 15 mins by FRET assay
Summary of the method: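 Linked WNV NS2B-NS3 protease (150 nM) was preincubated 15 min with inhibitor (50 μM final) in 50 mM Tris-HCl pH 9, 10% ethylene glycol, 0.0016% Brij 58. […] Percent inhibition was taken from the slope relative to the no-inhibitor control, in triplicate.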

Row | Compound | inhibition [1] | IC50 [2] | IC50 [3] | inhibition (West Nile virus)
1 | N=C(N)NCCC[C@H](NC(=O)c1ccc(-c2cccs2)s1)C(=O)N[C@@H](CCCCN)C(=O)N[C@@H](C(N)=O)c1ccc(OCc2ccccc2)cc1 | < 30% | 430 nM | 375 nM | 100%
2 | N=C(N)NCCC[C@H](NC(=O)c1cccc(C=O)c1)C(=O)N[C@@H](CCCCN)C(=O)N[C@@H](C(N)=O)c1ccc(OCc2ccccc2)cc1 | < 30% | – | 164 nM | 97.4%
3 | CC(C)(C)c1ccc(COc2ccc([C@@H](NC(=O)[C@H](CCCCN)NC(=O)[C@H](CCCNC(=N)N)NC(=O)c3ccccc3)C(N)=O)cc2)cc1 | < 30% | – | 173 nM | 85.6%
4 | CC(=O)c1ccc(C(=O)N[C@@H](CCCNC(=N)N)C(=O)N[C@@H](CCCCN)C(=O)N[C@@H](C(N)=O)c2ccc(OCc3ccccc3)cc2)cc1 | < 30% | – | 1040 nM | 84.6%
5 | N=C(N)NCCC[C@H](NC(=O)c1cccnc1)C(=O)N[C@@H](CCCCN)C(=O)N[C@@H](C(N)=O)c1ccc(OCc2ccccc2)cc1 | < 30% | – | 262 nM | 96.4%
6 | N=C(N)NCCC[C@H](NC(=O)c1cc2sccc2s1)C(=O)N[C@@H](CCCCN)C(=O)N[C@@H](C(N)=O)c1ccc(OCc2ccccc2)cc1 | < 30% | – | 401 nM | 92.5%
7 | N=C(N)NCCC[C@H](NC(=O)C1CCCCC1)C(=O)N[C@@H](CCCCN)C(=O)N[C@@H](C(N)=O)c1ccc(OCc2ccccc2)cc1 | < 30% | – | 781 nM | 95.7%
8 | N=C(N)NCCC[C@H](NC(=O)c1ccc(C=O)cc1)C(=O)N[C@@H](CCCCN)C(=O)N[C@@H](C(N)=O)c1ccc(OCc2ccccc2)cc1 | < 30% | – | 232 nM | 83%
9 | Cc1ccc(C(=O)N[C@@H](CCCNC(=N)N)C(=O)N[C@@H](CCCCN)C(=O)N[C@@H](C(N)=O)c2ccc(OCc3ccccc3)cc2)s1 | < 30% | – | 364 nM | 92.6%
10 | N=C(N)NCCC[C@H](NC(=O)c1ccccc1)C(=O)N[C@@H](CCCCN)C(=O)N[C@@H](C(N)=O)c1ccc(OCc2ccc(OC(F)(F)F)cc2)cc1 | < 30% | – | 182 nM | 97.1%
11 | N=C(N)NCCC[C@H](NC(=O)c1sccc1Cl)C(=O)N[C@@H](CCCCN)C(=O)N[C@@H](C(N)=O)c1ccc(OCc2ccccc2)cc1 | < 30% | – | 194 nM | 95.2%
12 | N=C(N)NCCC[C@H](NC(=O)c1ccccc1)C(=O)N[C@@H](CCCCN)C(=O)N[C@@H](C(N)=O)c1ccc(OCc2ccccc2Br)cc1 | < 30% | – | 366 nM | 96.7%
13 | Cc1cccc(COc2ccc([C@@H](NC(=O)[C@H](CCCCN)NC(=O)[C@H](CCCNC(=N)N)NC(=O)c3ccccc3)C(N)=O)cc2)c1 | < 30% | – | 309 nM | 85.2%
14 | N=C(N)NCCC[C@H](NC(=O)c1ccc(F)cc1)C(=O)N[C@@H](CCCCN)C(=O)N[C@@H](C(N)=O)c1ccc(OCc2ccccc2)cc1 | < 30% | – | 639 nM | 92.9%
15 | N=C(N)NCCC[C@H](NC(=O)c1ccccc1)C(=O)N[C@@H](CCCCN)C(=O)N[C@@H](C(N)=O)c1ccc(OCc2ccc(N)cc2)cc1 | < 30% | – | 1990 nM | 85.1%
16 | N=C(N)NCCC[C@H](NC(=O)c1scc2c1OCCO2)C(=O)N[C@@H](CCCCN)C(=O)N[C@@H](C(N)=O)c1ccc(OCc2ccccc2)cc1 | < 30% | – | 194 nM | 96.2%
